We go through 45 compounds from ChEMBL document CHEMBL5236663, “Structure-activity relationship of dibenzylideneacetone analogs against the neglected disease pathogen, Trypanosoma brucei” (Bioorg Med Chem Lett, 2023).

Data set [1] has as its system Trypanosoma brucei. Put plainly: Antitrypanosomal activity against Trypanosoma brucei Lister 427 assessed as parasite growth inhibition measured after 72 hrs by SYBER green staining based multilabel reader analysis. The data set is classed as functional, organism-based. Particulars: Lister 427, 72 h. The procedure, abridged:
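Bloodstream-form T. b. brucei Lister 427 were screened first at 4 μM, and compounds giving >50% growth inhibition went on to eight-point dose-response. Viability was read by SYBR green after 72 h, giving EC50. At least three assay replicates were run, each in duplicate, reported as mean ± SD.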

Data set [2] has as its system HEK293. The experiment in a line: Cytotoxicity against human HEK293 cells assessed as reduction in cell viability at 20 uM measured after 48 hrs by resazurin reagent based multilabel reader analysis. In kind it is toxicity. Particulars: hek293, 48 h.
A short description of data set [3]: Selectivity index, ratio of CC50 for cytotoxicity against human HEK293 cells to EC50 for antitrypanosomal activity against Trypanosoma brucei Lister 427. The data set is classed as toxicity, cell-based. Particulars: read-out: Ratio CC50/EC50.
The test system of data set [4] is Trypanosoma brucei. The experiment in a line: Antitrypanosomal activity against Trypanosoma brucei Lister 427 assessed as time required to kill the parasite at 0.5 to 2 uM by hemocytometer cell counting analysis. The settings on record: dose 0.5-2 µM. In kind it is functional. An outline of the steps: (§1)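 Time-to-kill on bloodstream-form Lister 427 parasites. Test compound was used at 1, 2 and 4 μM, and pentamidine at 0.5, 1 and 2 μM. Parasites were counted over time by hemocytometer, with counts normalized to a DMSO negative control. Three replicates, mean ± SD.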

Data set [5] relates to Trypanosoma brucei. The experiment in a line: Antitrypanosomal activity against Trypanosoma brucei Lister 427 assessed as parasite growth inhibition at 1 uM measured for 6 to 48 hrs by SYBER green staining based multilabel reader analysis. In kind it is functional, organism-based. Particulars: time 6-48 hrs. The procedure, abridged: (§2)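 Washout test on bloodstream-form Lister 427 trypanosomes to tell trypanocidal from trypanostatic action. Compound at 1, 2 or 4 μM was incubated for 6, 4 or 2 h respectively, and the parasites were then washed three times. Regrowth and division were monitored for a further 48 h.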

Data set [6] deals with Trypanosoma brucei. The experiment in a line: Antitrypanosomal activity against Trypanosoma brucei Lister 427 assessed as parasite growth inhibition at 2 uM measured for 4 to 48 hrs by SYBER green staining based multilabel reader analysis. In kind it is functional, organism-based. The settings on record: time 4-48 hrs. The procedure, abridged:
as §2

The subject of data set [7] is Trypanosoma brucei. Put plainly: Antitrypanosomal activity against Trypanosoma brucei Lister 427 assessed as parasite growth inhibition at 4 uM measured for 2 to 48 hrs by SYBER green staining based multilabel reader analysis. In kind it is functional, organism-based. Particulars: time 2-48 hrs. The procedure, abridged:
as §2

Data set [8] relates to Trypanosoma brucei. The experiment in a line: Antitrypanosomal activity against Trypanosoma brucei Lister 427 assessed as time required to kill the parasite at 1 to 4 uM by hemocytometer cell counting analysis. The data set is classed as functional. The settings on record: dose 1-4 µM. The procedure, abridged:
as §1

Data set [9] has as its system Trypanosoma brucei. Put plainly: Antitrypanosomal activity against Trypanosoma brucei Lister 427 assessed as time required to kill the parasite at 2 to 4 uM by hemocytometer cell counting analysis. In kind it is functional. The settings on record: dose 2-4 µM. The procedure, abridged:
as §1

The source made the active and inactive calls. No cut-off for these calls is given here.

As usually defined, the EC50 is the concentration that produces a half-maximal response. As usually defined, the CC50 is the concentration that lowers cell viability or growth by half. On to `O=C(/C=C/c1ccccc1)/C=C/c1ccc(Cl)cc1`, for which the EC50 in [1] is 1.93 µM. In addition, in data set [2], the CC50 was > 20 µM.

As to `COc1ccc(/C=C/C(=O)/C=C/c2ccc(OC)c(OC)c2)cc1OC`, in [1], the EC50 was 0.42 µM. For the same compound, in data set [2], the CC50 was 4.55 µM. In addition, the selectivity ratio in data set [3] is > 10.

For the compound `COc1cc(/C=C/C(=O)/C=C/c2ccccc2)ccc1O`, in data set [1], the EC50 is 0.66 µM. Besides, the CC50 in data set [2] was 5.63 µM.

On to `COc1cc(/C=C/C(=O)/C=C/c2cc(OC)cc(OC)c2)cc(OC)c1`, for which the EC50 in [1] is 0.24 µM. Further, the CC50 in [2] was 1.45 µM.

As for `COc1cc(/C=C/C(=O)CC(=O)/C=C/c2cc(OC)c(OC)c(OC)c2)cc(OC)c1OC`, in data set [1], the EC50 came to 3.99 µM.

As for `Cc1ccc(/C=C/C(=O)/C=C/c2ccc(C)cc2)cc1`, the EC50 in data set [1] is > 4 µM. Further, the CC50 in data set [2] is > 20 µM.

For `COc1ccc(/C=C/C(=O)/C=C/c2ccccc2)cc1`, the EC50 in data set [1] is > 4 µM. For the same compound, the CC50 in data set [2] worked out at 5.49 µM.

For the compound `N=C(N)c1ccc(OCCCCCOc2ccc(C(=N)N)cc2)cc1` [PENTAMIDINE], the EC50 in data set [1] was 0.012 µM. For the same compound, in data set [2], the 50% cytotoxic concentration (CC50) was > 4 µM. Also, the Time in data set [4] was >30 h.

For `O=C(/C=C/c1ccccc1)CC(=O)/C=C/c1ccccc1`, the EC50 in data set [1] was > 4 µM. Moreover, the CC50 in [2] was > 20 µM.

Take `OC(CCc1cccc(Br)c1)CCc1cccc(Br)c1`: in data set [1], the EC50 was > 4 µM. Further, in data set [2], the CC50 was > 20 µM.

On to `COc1cccc(/C=C/C(=O)/C=C/c2cccc(OC)c2)c1`, for which, in data set [1], the EC50 is > 4 µM. For the same compound, the CC50 in [2] was > 20 µM.

In the case of `COc1ccc(/C=C/C(=O)CC(=O)/C=C/c2ccc(OC)cc2OC)c(OC)c1`, the EC50 in data set [1] is > 4 µM.

Take `O=C(/C=C/c1ccccc1)/C=C/c1ccc(O)c(O)c1`: in data set [1], the EC50 was 0.37 µM. The CC50 in data set [2] was found to be 5.54 µM.

Turning to `O=C(/C=C/c1ccccc1)/C=C/c1ccc(O)cc1`, in [1], the concentration giving a half-maximal response (EC50) is 1.25 µM. Besides, in data set [2], the CC50 came to 5.85 µM.

On to `OC(CCc1ccccc1Cl)CCc1ccccc1Cl`, for which, in [1], the EC50 was > 4 µM. Also, the CC50 in data set [2] was > 20 µM.

Turning to `O=C(CCc1ccccc1Cl)CCc1ccccc1Cl`, in data set [1], the EC50 is > 4 µM. In addition, the CC50 in [2] is > 20 µM.

As to `O=C(/C=C/c1ccc(C(F)(F)F)cc1)CC(=O)/C=C/c1ccc(C(F)(F)F)cc1`, in data set [1], the EC50 is > 4 µM. The CC50 in [2] was > 20 µM.

`O=C(/C=C/c1ccccc1)/C=C/c1cccc([N+](=O)[O-])c1`: the EC50 in [1] was 0.2 µM. Moreover, the CC50 in [2] is 2.88 µM. Further, the result in [5], in data set [6] and in [7] was Active. Besides, the Time in data set [8] was <24 h; in data set [9] it was <6 h.

Regarding `COc1ccc(/C=C/C(=O)/C=C/c2ccc(OC)cc2)cc1`, the EC50 in data set [1] is > 4 µM. Moreover, in data set [2], the CC50 is > 20 µM.

For the compound `O=C(/C=C/c1ccccc1)/C=C/c1cccc(O)c1`, the EC50 in data set [1] turned out to be 0.29 µM. In addition, in data set [2], the CC50 was found to be 5.79 µM.

As to `Cc1ccc(CCC(O)CCc2ccc(C)cc2)cc1`, the EC50 in [1] was > 4 µM. Also, in data set [2], the CC50 was > 20 µM.

Take `COc1ccc(/C=C/C(=O)/C=C/c2ccc(O)c(O)c2)cc1`: the EC50 in [1] came to 0.41 µM. Further, the CC50 in [2] is 6.61 µM.

Consider `O=C(/C=C/c1ccc(F)cc1)/C=C/c1ccc(F)cc1`, for which the EC50 in [1] amounted to 1.42 µM. Moreover, in data set [2], the CC50 was 7.64 µM.

For the compound `O=C(/C=C/c1ccc(Cl)c(Cl)c1)CC(=O)/C=C/c1ccc(Cl)c(Cl)c1`, the EC50 in [1] was > 4 µM. The CC50 in data set [2] is > 20 µM.

For the compound `COc1cc(CCC(O)CCc2cc(OC)c(OC)c(OC)c2)cc(OC)c1OC`, the EC50 in [1] is > 4 µM. Also, the half-maximal cytotoxic concentration (CC50) in [2] was > 20 µM.

On to `COc1cc(/C=C2\CCC/C(=C\c3cc(OC)cc(OC)c3)C2=O)cc(OC)c1`, for which the EC50 in [1] is > 4 µM. Also, in data set [2], the CC50 was 3.7 µM.

Regarding `O=C(/C=C/c1ccccc1)/C=C/c1ccc(C(F)(F)F)cc1`, the EC50 in [1] came out at 2.51 µM. Besides, the CC50 in data set [2] is > 20 µM.

On to `CN(C)c1ccc(/C=C/C(=O)/C=C/c2ccccc2)cc1`, for which the EC50 in data set [1] was > 4 µM. In addition, the CC50 in [2] came out at 9.79 µM.

In the case of `Cc1ccc(CCC(=O)CCc2ccc(C)cc2)cc1`, in data set [1], the EC50 is > 4 µM. Besides, the CC50 in [2] was > 20 µM.

With `O=C(/C=C/c1cccc(O)c1)CC(=O)/C=C/c1cccc(O)c1`, the EC50 in data set [1] amounted to 3.29 µM. Further, the CC50 in data set [2] was 6.73 µM.

Consider `COc1cc(CCC(=O)CCc2cc(OC)c(OC)c(OC)c2)cc(OC)c1OC`, for which the EC50 in data set [1] is > 4 µM. The CC50 in data set [2] was > 20 µM.

Turning to `O=C(CCc1cccc(Br)c1)CCc1cccc(Br)c1`, the EC50 in [1] was > 4 µM. Besides, the CC50 in data set [2] was > 20 µM.

In the case of `COc1cc(/C=C/C(=O)/C=C/c2ccc(O)c(OC)c2)ccc1O`, the EC50 in data set [1] was 0.84 µM. Besides, in [2], the CC50 is 9.74 µM.

For the compound `O=C(/C=C/c1ccccc1Cl)/C=C/c1ccccc1Cl`, the EC50 in data set [1] is 0.31 µM. In addition, in data set [2], the CC50 is 4.27 µM. Further, the selectivity ratio in [3] is > 10.

For `COc1ccc(/C=C/C(=O)CC(=O)/C=C/c2ccc(OC)c(OC)c2)cc1OC` [TETRAMETHOXYCURCUMIN], in data set [1], the EC50 was > 4 µM. For the same compound, the CC50 in data set [2] is > 20 µM.

For the compound `O=C1/C(=C/c2ccccc2F)CNC/C1=C\c1ccccc1F`, in data set [1], the EC50 is 0.2 µM. Besides, the CC50 in [2] amounted to 3.58 µM.

In the case of `COc1cc(/C=C/C(=O)/C=C/c2cc(OC)c(OC)c(OC)c2)cc(OC)c1OC`, the EC50 in [1] worked out at 0.36 µM. Moreover, in [2], the CC50 was determined as 0.3 µM.

Regarding `COc1ccc(CCC(=O)CCc2ccc(OC)c(OC)c2)cc1OC`, the EC50 in [1] is > 4 µM. Moreover, in [2], the CC50 was > 20 µM.

Regarding `COc1cccc(/C=C/C(=O)CC(=O)/C=C/c2cccc(OC)c2)c1`, the EC50 in data set [1] was > 4 µM. The CC50 in data set [2] is > 20 µM.

As for `O=C(/C=C/c1ccccc1)/C=C/c1ccc(Br)cc1`, in data set [1], the EC50 stood at 2.33 µM. Also, the CC50 in data set [2] was found to be 7.05 µM.

As for `O=C(/C=C/c1cccc(Br)c1)/C=C/c1cccc(Br)c1`, the EC50 in [1] is > 4 µM. In addition, in data set [2], the CC50 was > 20 µM.

For the compound `Cc1ccc(/C=C/C(=O)/C=C/c2ccccc2)cc1`, in data set [1], the EC50 worked out at 3.74 µM.

Consider `O=C(/C=C/c1ccccc1)/C=C/c1ccc(Cl)c(Cl)c1`, for which, in data set [1], the EC50 is 2.15 µM. Also, the CC50 in data set [2] worked out at 11.3 µM.

On to `COc1ccc(CCC(O)CCc2ccc(OC)c(OC)c2)cc1OC`, for which the EC50 in data set [1] was > 4 µM. In addition, in data set [2], the CC50 is > 20 µM.

For the compound `COc1cc(/C=C/C(=O)CC(=O)/C=C/c2ccc(O)c(OC)c2)ccc1O` [CURCUMIN], the EC50 in data set [1] stood at 1.78 µM. The CC50 in data set [2] stood at 5.56 µM.
